# Bioassay records: PubChem BioAssay, several laboratories
# An excerpt weighted towards active compounds, which were near 2.3% of everything screened.
# NPY-Y2 PAM-ag: potentiates or activates human NPY-Y2 receptor; cells expressing NPY-Y2, potentiator/agonist read-out; activation, % at 3.6 µM; 220,000 compounds, 0.45% hits; AID 1359; in the data active = activation above about 27%;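 note: cells stimulated with NPY near EC25 plus isoproterenol at EC100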
# Target sequence (P49146 whole entry, looked up): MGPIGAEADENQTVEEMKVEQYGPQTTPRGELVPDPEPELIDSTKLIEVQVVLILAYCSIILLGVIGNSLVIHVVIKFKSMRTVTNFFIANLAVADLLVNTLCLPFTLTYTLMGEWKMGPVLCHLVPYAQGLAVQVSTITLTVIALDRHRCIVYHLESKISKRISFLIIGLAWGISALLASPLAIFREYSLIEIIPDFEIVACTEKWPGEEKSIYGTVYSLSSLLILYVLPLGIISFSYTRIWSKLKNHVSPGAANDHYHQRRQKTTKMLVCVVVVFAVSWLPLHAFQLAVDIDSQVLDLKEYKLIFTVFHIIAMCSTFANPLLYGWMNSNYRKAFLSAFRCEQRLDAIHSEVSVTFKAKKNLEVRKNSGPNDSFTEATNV
# NPY-Y1 PAM-ag: human NPY-Y1 potentiation or agonism, primary screen. activation, % at 3.6 µM. NPY-Y1 expressing cells, potentiator/agonist activation. P25929. AID 1304. 220,000 compounds, 0.37% hits; in the data active = activation above about 33%, passing the limit was not always enough;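 note: cells stimulated with NPY at EC10 then isoproterenol at EC100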
# NPY-Y2 antag: blocks the human neuropeptide Y Y2 receptor; NPY-Y2 expressing cells, antagonist mode; inhibition, % at 2.7 µM; 140,000 compounds, 0.99% hits; AID 793
# m-calpain inh: inhibitors of pig calpain II. 220,000 compounds, 0.37% hits. AID 1236. inhibition, % at 16 µM. purified calpain II, fluorogenic peptide substrate, 30 min;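 active = inhibition above about 50%, limit read from the data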
# NPY-Y1 antag: NPY-Y1 (human) receptor antagonism; HEK293-CNG Y1 cells, membrane potential fluorescence; NPY at EC95, then isoproterenol; inhibition, % at 3.6 µM; 200,000 compounds, 1% hits;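 active = inhibition above the campaign mean inhibition of all tested compounds plus 3 SD, cut at about 20% in these data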
#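 Benchmarks – high control isoproterenol alone, low control NPY with isoproterenol · Material – HEK293 Y1/CNG channel cell line · Times – dye 3 h, compound 60 min room temperature, stimulation 45 min · Probe or stimulus – NPY (25 nM), isoproterenol (1 µM), Ro 20-1724 (25 µM) · Evaluation – % inhibition of NPY effect · Signal – fluorescence, membrane potential probe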
# TbHK1 inh: T. brucei hexokinase 1 inhibition. 220,000 compounds, 0.11% hits. recombinant TbHK1, G6PDH-coupled NADH A340. inhibition, % at 10 µM;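 active = inhibition of 50% or more in the single-dose primary screen; inactive = inhibition below 50%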
# NPY1 antag conf: confirmation of human neuropeptide Y receptor Y1 antagonists. shares compounds with NPY-Y1 antag. HEK293-CNG NPY-Y1, membrane potential fluorescence, cAMP; NPY challenge against isoproterenol-raised cAMP. inhibition, % at 3.6 µM. 1,200 compounds, 21% hits; in the data active = inhibition above about 20%
# NPY-Y2 antag ct: antagonizes human NPY-Y2, counter-screen to NPY-Y1 antagonists; shares compounds with NPY-Y1 antag; 1,200 compounds, 28% hits; AID 1255; inhibition, % at 3.6 µM; HEK293 NPY-Y2 CNG membrane potential fluorescence, antagonism; cells given NPY, then isoproterenol
# A number is an active result; n = inactive; x = not tested or not shown; ! = not confirmed by another sample. Cut-off read from the data, not from the text of the source, unless noted: active = inhibition above about 17%; inactive = the rest.
SMILES,NPY-Y2 PAM-ag,NPY-Y1 PAM-ag,NPY-Y2 antag,m-calpain inh,NPY-Y1 antag,TbHK1 inh,NPY1 antag conf,NPY-Y2 antag ct
CCc1sc(C(=O)Nc2cc(Cl)ccc2N2CCCCC2)cc1C,n,n,n,n,20.6,n,n,n
N#Cc1nc(COc2ccc(Br)cc2)oc1NCCCn1ccnc1,n,n,n,n,26.5,n,n,n
CCOC(=O)CC1C(=O)NCCN1C(=O)c1cc2c(=O)n3ccccc3nc2s1 (configuration not stated),n,n,n,n,98.1,n,n,n
C=CCn1c[n+](CC(=O)c2ccc(Br)s2)c2ccccc21,n,n,x,n,n,n,x,x
Cc1cc(C)c(N=C2CCCN2Cc2ccccc2)c(C#N)c1,n,n,n,n,n,n,x,x
COCC(=O)Nc1ccccc1C#N,n,n,n,n,21.4,n,n,n
COc1ccc(C2=NOC(C(=O)N(C)Cc3ccccc3)C2)cc1 (configuration not stated),n,n,x,n,n,n,x,x
CN(C[C@H](Cc1ccccc1)N(C[C@H](Cc1ccccc1)N(CCc1cc(C(F)(F)F)cc(C(F)(F)F)c1)N=O)N=O)N=O,n,n,x,n,21.8,n,n,n
CCOC(=O)c1sc(N(Cc2ccccc2)C(=O)COC(=O)c2ccccc2O)nc1C,n,n,n,n,20,n,n,n
Cc1ccc(Nc2nc(-c3c(C)nc4ncccn34)cs2)cc1,n,n,n,n,24,n,n,n
S=c1[nH]nc(COc2ccccc2)n1/N=C/c1ccncc1,n,n,x,n,n,n,x,x
CCN(CC)S(=O)(=O)c1ccc(N2CCOCC2)c(NC(=O)C23CC4CC(CC(Cl)(C4)C2)C3)c1,n,n,n,n,n,n,x,x
O=C(O)c1cc2c(s1)-c1ccccc1CC2,n,n,n,n,20.6,n,n,n
Cc1cc(C(=O)CSc2nc3ccccc3c(=O)n2C)c(C)n1CC1CCCO1 (configuration not stated),n,n,x,n,27,n,33,n
Cc1ccc(C2C(C(=O)c3cccs3)=C(O)C(=O)N2c2nnc(C)s2)cc1 (configuration not stated),n,n,x,n,27.2,n,30.5,20.7
COc1cc(NC(=O)c2ccc(Cl)cc2)c(OC)cc1Cl,n,n,n,n,31.1,n,n,n
O=Cc1ccc(OCC(=O)Nc2ccccc2C(F)(F)F)cc1,n,n,x,n,n,n,x,x
CCCCOc1ccc(CC(=O)NO)cc1,n,n,n,n,38,n,n,n
CCn1nc(C)c(CNC(=O)Nc2ccccc2C(=O)OC)c1C,n,n,x,n,n,n,x,x
O=C(COC(=O)CCC(=O)c1ccc(Cl)cc1)NCc1ccco1,n,n,x,n,22.1,n,n,n
Oc1ccc(/C=N/N2CCN(C3c4ccccc4-c4ccccc43)CC2)c(O)c1,n,n,x,n,n,n,x,x
CCOC(=O)C(=CNc1cc(C)nn1-c1ccc(Cl)cc1)C(=O)OCC,n,n,n,n,23.7,n,20.8,n
COc1ccc(CNC(=O)C2CC(c3ccc(F)cc3)=NO2)cc1 (configuration not stated),n,n,n,n,n,n,x,x
Cn1c(N)c(C(=O)COC(=O)c2ccccn2)c(=O)n(C)c1=O,n,n,x,n,n,n,x,x
CCN(CC)CCN(C(=O)Cn1nnc(-c2ccc(C)o2)n1)C(C(=O)NC(C)(C)C)c1cccs1 (configuration not stated),n,n,x,n,44.7,n,21.2,34.3
SMILES,NPY-Y2 PAM-ag,NPY-Y1 PAM-ag,NPY-Y2 antag,m-calpain inh,NPY-Y1 antag,TbHK1 inh,NPY1 antag conf,NPY-Y2 antag ct
CCN(CC)C(=O)CSc1nc2c(sc(=S)n2Cc2ccco2)c(=O)n1-c1ccccc1,n,n,n,n,26.7,n,n,n
N#Cc1c(N(CCO)CCO)nc(N)c2c(N)nc3c(c12)CC(=O)N3Cc1cccs1,n,n,x,n,x,n,x,x
COc1ccccc1N1CCN(C(=O)C2c3ccccc3Oc3ccccc32)CC1,n,n,n,n,23,n,n,n
CCCc1[nH]n(-c2ccc(F)cc2)c(=O)c1C=Nc1ccc(C)cc1,n,n,n,n,n,n,x,x
CCC(=O)N1CCN(c2ccccc2NC(=O)COc2cccc(C)c2)CC1,n,n,n,n,20.3,n,n,n
Nc1nn(-c2ccccc2)nc1C(=O)OCc1ccccc1,n,n,x,n,x,n,x,x
Cc1ccc(C(C)C)c(OCC(=O)NN=C(CCl)CCl)c1,n,n,x,n,x,n,x,x
COc1ccc(-n2nc3c(c2NC(=O)c2c(-c4ccccc4Cl)noc2C)CS(=O)(=O)C3)cc1,n,n,n,n,37.7,n,n,n
COCC(=O)Nc1ccccc1Br,n,n,n,n,n,n,x,x
CN1CCN(c2ccccc2NC(=O)COc2ccccc2)CC1,n,n,n,n,20.7,n,n,n
CC(C)(C)NC(=O)C(=O)NNC(=O)c1cccc(F)c1,n,n,x,n,n,n,x,x
COc1ccc(NC(=O)c2sccc2SCc2cccc(C(F)(F)F)c2)cc1,n,n,n,n,32,n,n,n
CCCc1ccc(OC(=O)c2cccs2)cc1,n,n,n,n,n,n,x,x
CC(C)=C(NC(=O)c1ccccc1Br)C(=O)NCCc1nc2ccccc2[nH]1,n,n,x,n,x,n,x,x
COc1ccc(NC(=O)COc2nc3ccccc3nc2N2CCOCC2)c(OC)c1,n,n,x,n,n,n,x,x
O=C(Nc1ncc(Cl)cc1Cl)c1c(F)cccc1Cl,n,n,x,n,n,n,x,x
O=C(Cc1ccccc1Cl)Nc1cccc(S(=O)(=O)N2CCOCC2)c1,n,n,n,n,n,n,x,x
Cc1ccc(-c2nc(CCN3C(=O)c4ccccc4C3=O)cs2)cc1,n,n,n,n,25.1,n,n,n
CCN1C(=O)/C(=C/C=C2/SCCN2C)SC1=S,n,n,n,n,n,n,x,x
O=C1c2cccc3c(N4CCCCC4)ccc(c23)C(=O)N1CCO,n,n,n,n,n,n,x,x
